Screening data: PubChem BioAssay, several laboratories
TRPC6 inh = inhibitors of mouse TRPC6 channel; B-score at 10 µM; HEK293-TRPC6, membrane potential dye, ACh-evoked depolarization; stronger effect = lower value; hit rate 1.1% among 310,000; Q61143;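 active = B-score under library mean minus 3 SD, initial fluorescence not abnormally high, positive integrated signal ratio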;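 also: B-score derived from integrated fluorescence ratio over the kinetic read; more negative B-score means stronger inhibition of depolarization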
Platelet DG rel = platelet dense granule release activity | hit rate 0.22% among 300,000 | AID 1663 | human platelet-rich plasma, SFLLRN dense granule ATP release, luminescence | inhibition, %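 (compounds screened at 7.5 µM in platelet-rich plasma)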;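 active = mean replicate score, as percent of positive control, at or above 50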
TRPC6 activator = mouse TRPC6 channel activation; hit rate 0.13% among 310,000; B-score at 10 µM; HEK293-TRPC6 membrane potential dye fluorescence; stronger effect = higher value; Q61143;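 active = B-score of the integrated fluorescence ratio above library mean plus 3 SD, and starting fluorescence ratio within library mean plus 5 SD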;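 also: higher score means more depolarization so channel activation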
TRPC4 PAM = allosteric potentiators of mouse TRPC4 channel; Q9QUQ5; HEK293 TRPC4beta/mu-opioid, DAMGO EC20, Fluo-4 Ca2+ flux; stronger effect = higher value; B-score at 10 µM; hit rate 0.42% among 310,000; AID 2227;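 active = B-score of calcium response area above 5 SD of library B-scores, with initial fluorescence ratio within 5 SD of library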;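 also: B-score of integrated fluorescence ratio over time as area under calcium response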
TRPC4 inh = inhibitors of mouse TRPC4 channel. B-score at 10 µM. AID 2247. Q9QUQ5. hit rate 0.39% among 300,000. HEK293 TRPC4beta/mu-opioid, DAMGO-evoked Fluo4 calcium flux; stronger effect = lower value;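 active = B-score over 3 SD under the library average, no early fluorescence shift, positive overall ratio signal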
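Assay system: HEK293 cells with stable TRPC4beta plus mu-opioid receptor expression. Dosing: single dose. Measured by: Fluo4 Ca2+ flux fluorescence. Also added: DAMGO in two steps, submaximal then maximal. Read-out: B score from integrated Fluo4 fluorescence ratio.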
TRPC4 act = TRPC4 (mouse) channel activation; HEK293 TRPC4beta/mu-opioid, Fluo4 calcium fluorescence; stronger effect = higher value; Q9QUQ5; B-score at 10 µM; hit rate 0.49% among 310,000;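 active = B-score above 5 SD of library B-scores, and initial fluorescence ratio not above library mean plus 5 SD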;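 also: positive B-score marks a calcium rise read as TRPC4 activation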
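Assay system: HEK293 stable line with TRPC4beta plus mu-opioid receptor; schedule: 45 min room-temperature Fluo4 loading, 110 s read; technique: kinetic Fluo4 calcium fluorescence; evaluation: integrated baseline-normalised fluorescence ratio, converted to per-well B score; controls: buffer (low) and maximal DAMGO (high)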
* hit, by the source's call; i = inactive; . = no result shown. In the library only some 2.5% were active in any assay of this set; here they are far more common.

SMILES	TRPC6 inh	Platelet DG rel	TRPC6 activator	TRPC4 PAM	TRPC4 inh	TRPC4 act
COc1cccc(CNC(=O)CCC2CCCN(C/C=C/c3ccccc3OC)C2)c1 (configuration not stated)	i	-6	i	i	i	73*
CN(C)C(CNC(=O)c1ccc(C(F)(F)F)cc1)c1ccco1 (configuration not stated)	i	5	i	i	-7*	86*
CCCCC1=CC2=C(c3ccco3)C(=O)C(C)(OC(=O)c3ccc(OC)cc3)C(=O)C2=CN1c1ccccc1 (configuration not stated)	i	-1	i	i	i	i
CCOC(=O)C1(Cc2ccccc2)CCN(Cc2cccn2-c2nccs2)CC1	i	-1	i	i	i	46*
CCOC(=O)c1c(S(=O)(=O)NCC2CCN(Cc3cccc(F)c3)CC2)c(C)n(C)c1C	i	3	i	i	i	i
COc1ccccc1N(C(=O)c1snc(C(N)=O)c1N)C(C(=O)NCc1ccccc1)c1ccc(C)o1 (configuration not stated)	i	1	i	i	-6*	i
CN(C)C(CNC(=O)CCS(=O)(=O)c1ccccc1)c1ccccc1 (configuration not stated)	i	-3	i	i	i	96*
O=C(Nc1ccc(N2CCCC2)cc1)c1ccc(Cl)cc1Cl	i	0	i	i	i	i
CC(C)(C)C(=O)NC(=S)NNC(=O)C(c1ccccc1)c1ccccc1	i	-19	i	i	i	304*
CCCc1c(O)nc(SCCN(CCC)CCC)[nH]c1=O	i	1	i	19*	i	49*
C/C(=N/NC(=O)c1ccco1)c1cccnc1	i	10	i	i	i	i
CCOC(=O)C1(Cc2cccc(OC)c2)CCN(Cc2ccc(OC)c(OC)c2)CC1	i	5	i	i	i	i
CCOC(=O)c1c(CC(C)C)csc1N	i	0	i	i	-6*	i
CC(C)(C)c1ccc(-c2conc2N)cc1	i	6	i	i	i	i
Cc1ccc(C(=O)NC(=S)NNC(=O)c2ccccc2[N+](=O)[O-])cc1	i	.	i	i	i	53*
CC(C)(C)c1cc(CCC(=O)NNC(=O)c2ccco2)cc(C(C)(C)C)c1O	i	-3	i	i	i	i
Cc1cccc(-c2sc(Nc3ccccc3)n[n+]2-c2ccc(F)cc2)c1	i	-2	i	i	i	i
CCCN(CCC)CCCNC(=O)c1cc2c(=O)[nH]c3ccccc3c2s1	i	2	i	i	i	80*
COc1cc(C#N)ccc1OC(=O)C1CCN(C(=O)c2ccc(F)cc2)CC1	i	-9	i	i	i	i
C/C(=N\N1CCN(C)CC1)c1ccc(OC(F)F)cc1	i	-3	i	i	i	i
Cc1ccc(NC(=O)CN2CCc3ccccc3C2)cc1F	i	-1	i	i	-7*	i
O=C(NCC(c1ccco1)N1CCCCC1)c1cccc(NS(=O)(=O)c2ccc(Br)cc2)c1 (configuration not stated)	i	6	i	i	i	i
CCCCCCc1cc2cc(-c3nnc(-c4ccccc4O)o3)c(=O)oc2cc1O	i	-3	i	25*	i	i
C=CCn1c(SCC(=O)OC)nc2sc3c(c2c1=O)CCN(C)C3	-5.7*	4	i	i	i	i
COc1cc2c(cc1OC)-c1cc(NC3CCCCCC3)nc(=O)n1CC2	i	82*	i	i	i	i
SMILES	TRPC6 inh	Platelet DG rel	TRPC6 activator	TRPC4 PAM	TRPC4 inh	TRPC4 act
Cc1ccc(SCCCCN2CCNCC2)cc1	i	-4	i	13*	i	i
O=C(N/N=C/c1ccc(N2CCCCC2)o1)c1ccccc1[N+](=O)[O-]	i	2	i	i	i	i
Cc1ccc(C2=NOC(C)(c3nnc(Cc4ccccc4)o3)C2)cc1 (configuration not stated)	i	-2	i	i	.	i
COc1ccccc1-c1nc2cc(Cl)ccc2c(=O)n1O	i	3	i	i	i	i
Cc1ccc(-n2cc(CNC(C)c3cnn(C)c3C)c(-c3ccc(F)cc3)n2)cc1 (configuration not stated)	i	-1	i	i	i	184*
O=C(COc1ccc(S(=O)(=O)N2CCCCC2)cc1Cl)N1CCOCC1	i	-3	i	i	i	i
O=C(COc1cccc(Cl)c1)NNC(=S)Nc1ccccc1	i	-8	i	i	i	i
C/C(=N\N1CCN(C)CC1)c1ccc(Cl)c(Cl)c1	i	7	i	15*	i	i
Cc1ccc2cc(C=O)c(N3CCOCC3)nc2c1C	i	14	i	i	i	i
O=c1[nH][nH]c(-c2ccccc2)c1C=Nc1ccc(F)cc1F	i	-4	i	79*	i	i
COc1ccccc1C(=O)NNC(=S)NC(=O)c1cccs1	i	0	i	i	i	137*
CCOC(=O)c1c(-c2cccc(C)c2)csc1NC(=O)C1CC=CCC1C(=O)O (configuration not stated)	i	-1	i	i	-6*	i
COc1ccc(C(C(=O)NCC2CCCO2)N(Cc2cccs2)C(=O)c2snc(C(N)=O)c2N)cc1 (configuration not stated)	i	-1	i	i	i	i
O=C(c1cc(COc2ccc(F)cc2Cl)on1)N(CCO)Cc1cccs1	i	2	i	11*	i	i
CC(OC(=O)c1ccc2c(c1)OCCO2)C(=O)c1ccccc1 (configuration not stated)	i	9	i	i	i	i
CCOc1ccc2ccccc2c1CNCCc1ccc(S(N)(=O)=O)cc1	i	-3	i	i	-6*	i
COc1ccc(N(C(=O)c2snc(C(N)=O)c2N)C(C(=O)NCc2ccc(F)cc2)c2ccc(O)cc2)cc1 (configuration not stated)	i	-15	i	i	i	i
CCc1ccc(NC(=O)c2cnccn2)cc1	i	10	i	i	i	i
O=C(N/N=C/c1cc2c(cc1Br)OCO2)c1ccccn1	i	22	i	i	i	i
Cc1ccccc1OCCC(=O)OCC(=O)NC1CCCCC1	i	1	i	i	i	i
COc1ccc(NS(=O)(=O)c2cc3c4c(c2)C(C)C(=O)N4CCC3)cc1 (configuration not stated)	i	13	i	i	i	i
